Measurements: paper PMC11339345 (International Journal of Nanomedicine, 2024)

Legend:
[1] = Pharmacokinetics of DTX in mice after oral administration; type: in vivo; conditions: male, Kunming, mouse, plasma (systemic circulation), 20 mg/kg, oral 20 mg/kg DTX
Method in brief: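 Male SPF Kunming mice (22–24 g) were randomised by weight and given a single oral dose of 20 mg/kg. Free drug was prepared as a sonicated water dispersion and the nanoparticle powder was vortexed in water. Five mice were sampled per time point (0.125–12 h) under Zoletil anaesthesia. Portal and systemic heparin plasma were collected, and liver and lung were rinsed, weighed and homogenised in water. Samples were acetonitrile-precipitated and assayed by LC-MS/MS, with parameters from non-compartmental analysis.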

[2] = two hours of incubation in an alkaline solution (0.005 N NaOH, pH roughly 11.7) ref 39; cited from earlier work
[3] = cited from earlier work

CC(=O)O[C@@]12CO[C@@H]1C[C@H](O)[C@@]1(C)C(=O)[C@H](O)C3=C(C)[C@@H](OC(=O)[C@H](O)[C@@H](NC(=O)OC(C)(C)C)c4ccccc4)C[C@@](O)([C@@H](OC(=O)c4ccccc4)[C@H]21)C3(C)C [DTX, Docetaxel]
Tmax [1]: 30 min | Degradation [2]: about 25% | Oral bioavailability [3]: 7.39%
